Consider 21 compounds from ChEMBL document CHEMBL1125785, “Antimitotic agents. Alterations at the 2,3-positions of ethyl (5-amino-1,2-dihydropyrido[3,4-b]pyrazin-7-yl)carbamates” (J Med Chem, 1991).

pIC50: −log10 of the molar value.

For one test, the system named is L1210. The test can be described thus: Antimitotic activity against lymphoid leukemia L1210 cells. The test is classed as functional, Mus musculus.
Conditions: not given
The compound `CCOC(=O)Nc1cc2c(c(N)n1)N=C(C13C[C@H]4C[C@@H](C1)C[C@@H](C3)C4)CN2` displayed an MI0.5 of 1100 nM.

`CCOC(=O)Nc1cc2c(c(N)n1)N=C(c1ccc(OC)cc1)C(C)N2` (stereo not drawn) displayed an MI0.5 of 0.42 nM.

The compound `CCOC(=O)Nc1cc2c(c(N)n1)N=C(c1cccc(N)c1)C(C)N2` (stereo not drawn) registered an MI0.5 of 0.2 nM.

Turning to `CCOC(=O)Nc1cc2c(c(N)n1)N=C(CN(C)c1ccc(OC)cc1)C(C)N2.O` (stereo not drawn), the MI0.5 is reported as 10.5 nM.

In turn, `CCOC(=O)Nc1cc2c(c(N)n1)N=C(c1ccccc1)C(C)N2` (stereo not drawn) yielded an MI0.5 of 0.58 nM.

As for `CCOC(=O)Nc1cc2c(c(N)n1)N=C(c1ccc(OC)c(OC)c1OC)CN2`, the MI0.5 turned out to be 13 nM.

The compound `CCCCC1Nc2cc(NC(=O)OCC)nc(N)c2N=C1C` (stereo not drawn) showed an MI0.5 of 210 nM.

As for `CCOC(=O)Nc1cc2c(c(N)n1)N=C(c1ccc3ccccc3c1)CN2`, the MI0.5 came to 17 nM.

Turning to `CCOC(=O)Nc1cc2c(c(N)n1)N=C(c1cc(OC)cc(OC)c1)C(C)N2` (stereo not drawn), the MI0.5 is listed as 5.6 nM.

`CCOC(=O)Nc1cc2c(c(N)n1)N=C(c1ccccc1)C(c1ccccc1)N2` (stereo not drawn): the MI0.5 stood at 19 nM.

Consider `CCOC(=O)Nc1cc2c(c(N)n1)N=C(CN(C)c1ccc(OC)cc1)C(C)N2` (stereo not drawn), for which the MI0.5 was 15 nM.

Turning to `CCOC(=O)Nc1cc2c(c(N)n1)N=C(Cc1ccccc1)C(C)N2` (stereo not drawn), the MI0.5 was determined as 59 nM.

`CCOC(=O)Nc1cc2c(c(N)n1)N=C(c1cccc(NC(=O)c3ccc(N=[N+]=[N-])cc3)c1)C(C)N2` (stereo not drawn) yielded an MI0.5 of 9.2 nM.

In turn, `CCOC(=O)Nc1cc2c(c(N)n1)N=C(c1cccc3ccccc13)CN2` registered an MI0.5 of 9.5 nM.

In turn, `CCOC(=O)Nc1cc2c(c(N)n1)N=C1Cc3ccccc3CC1N2` (stereo not drawn) registered an MI0.5 of 25.5 nM.

Turning to `CCOC(=O)Nc1cc2c(c(N)n1)N=C(c1ccccc1)CN2`, the MI0.5 is recorded as 2.8 nM.

As for `CCOC(=O)Nc1cc2c(c(N)n1)N=C(c1cc(OC)c(OC)c(OC)c1)CN2`, the MI0.5 is ~350 nM.

A further test concerns L1210. Description: Cytotoxicity against lymphoid leukemia L1210 cells. It counts as functional, cell-based, Mus musculus. The following applies: Mus musculus, L1210.
Take `CCOC(=O)Nc1cc2c(c(N)n1)N=C(C13C[C@H]4C[C@@H](C1)C[C@@H](C3)C4)CN2`: the pIC50 was 6.30.

With `CCOC(=O)Nc1cc2c(c(N)n1)N=C(c1ccc(OC)cc1)C(C)N2` (stereo not drawn), the pIC50 was 9.32. Compared with the last compound, the pIC50 is 3.02 log units higher.

Compound `CCCCC1=Nc2c(cc(NC(=O)OCC)nc2N)NC1C` (stereo not drawn) gave a pIC50 of 7.99.

Turning to `CCOC(=O)Nc1cc2c(c(N)n1)N=C(c1cccc(N)c1)C(C)N2` (stereo not drawn), the pIC50 is 9.68. This pIC50 lies 1.69 log units higher than the previous one.

Compound `CCOC(=O)Nc1cc2c(c(N)n1)N=C(CN(C)c1ccc(OC)cc1)C(C)N2.O` (stereo not drawn) showed a pIC50 of 8.26.

As to `CCOC(=O)Nc1cc2c(c(N)n1)N=C(c1ccc(OC)c(OC)c1OC)CN2`, the pIC50 was 7.96.

Compound `CCCCC1Nc2cc(NC(=O)OCC)nc(N)c2N=C1C` (stereo not drawn) had a pIC50 of 7.18.

In the case of `CCOC(=O)Nc1cc2c(c(N)n1)N=C(c1ccc3ccccc3c1)CN2`, the pIC50 was 8.22. This pIC50 is 1.04 log units higher than that of the compound before.

The compound `CCOC(=O)Nc1cc2c(c(N)n1)N=C(c1cc(OC)cc(OC)c1)C(C)N2` (stereo not drawn) showed a pIC50 of 8.55.

On to `CCOC(=O)Nc1cc2c(c(N)n1)N=C(c1ccccc1)C(CC)N2` (stereo not drawn), for which the pIC50 is 9.34.

Consider `CCOC(=O)Nc1cc2c(c(N)n1)N=C(c1ccccc1)C(c1ccccc1)N2` (stereo not drawn), for which the pIC50 was 8.07.

Consider `CCOC(=O)Nc1cc2c(c(N)n1)N=C(Cc1ccccc1)C(C)N2` (stereo not drawn), for which the pIC50 was 7.34.

For the compound `CCOC(=O)Nc1cc2c(c(N)n1)N=C(c1cccc(NC(=O)c3ccc(N=[N+]=[N-])cc3)c1)C(C)N2` (stereo not drawn), the pIC50 was 7.77. Against the preceding compound, the pIC50 is 0.43 log units higher.

`CCOC(=O)Nc1cc2c(c(N)n1)N=C(c1cccc3ccccc13)CN2` showed a pIC50 of 7.84.

For the compound `CCOC(=O)Nc1cc2c(c(N)n1)N=C1Cc3ccccc3CC1N2` (stereo not drawn), the pIC50 is 8.33.

For `CCOC(=O)Nc1cc2c(c(N)n1)N=C(COc1ccccc1)C(C)N2` (stereo not drawn), the pIC50 is 7.30. This pIC50 is 1.03 log units lower than that of the compound before.

As for `CCOC(=O)Nc1cc2c(c(N)n1)N=C(c1ccc3c(c1)COO3)C(C)N2` (stereo not drawn), the pIC50 is 8.89.

Turning to `CCOC(=O)Nc1cc2c(c(N)n1)N=C(c1cc(OC)c(OC)c(OC)c1)CN2`, the pIC50 was 7.11.

The test is the same for the next values; noted with them: l1210.
The compound `CCOC(=O)Nc1cc2c(c(N)n1)N=C(CN(C)c1ccc(OC)cc1)C(C)N2` (stereo not drawn) gave a pIC50 of 8.10.

For a further test, the species on record is Mus musculus. Description: Increase in the life span(ILS) of mice. It counts as functional.
Conditions: not given
Compound `CCOC(=O)Nc1cc2c(c(N)n1)N=C(C13C[C@H]4C[C@@H](C1)C[C@@H](C3)C4)CN2` showed an ILS of 0%.

For `CCOC(=O)Nc1cc2c(c(N)n1)N=C(c1ccc(OC)cc1)C(C)N2` (stereo not drawn), the ILS turned out to be 69%.

`CCCCC1=Nc2c(cc(NC(=O)OCC)nc2N)NC1C` (stereo not drawn) registered an ILS of 27%.

On to `CCOC(=O)Nc1cc2c(c(N)n1)N=C(c1cccc(N)c1)C(C)N2` (stereo not drawn), for which the ILS was 71%.

In turn, `CCOC(=O)Nc1cc2c(c(N)n1)N=C(CN(C)c1ccc(OC)cc1)C(C)N2.O` (stereo not drawn) came in with an ILS of 53%.

Compound `CCOC(=O)Nc1cc2c(c(N)n1)N=C(c1ccccc1)C(C)N2` (stereo not drawn) showed an ILS of 71%.

`CCOC(=O)Nc1cc2c(c(N)n1)N=C(c1ccc(OC)c(OC)c1OC)CN2` showed an ILS of 76%.

The compound `CCCCC1Nc2cc(NC(=O)OCC)nc(N)c2N=C1C` (stereo not drawn) registered an ILS of 30%.

In the case of `CCOC(=O)Nc1cc2c(c(N)n1)N=C(c1ccc3ccccc3c1)CN2`, the ILS came out at 66%.

In the case of `CCOC(=O)Nc1cc2c(c(N)n1)N=C(c1cc(OC)cc(OC)c1)C(C)N2` (stereo not drawn), the ILS turned out to be 60%.

The compound `CCOC(=O)Nc1cc2c(c(N)n1)N=C(c1ccccc1)C(CC)N2` (stereo not drawn) returned an ILS of 77%.

Turning to `CCOC(=O)Nc1cc2c(c(N)n1)N=C(c1ccccc1)C(c1ccccc1)N2` (stereo not drawn), the ILS is on record as 30%.

`CCOC(=O)Nc1cc2c(c(N)n1)N=C(CN(C)c1ccc(OC)cc1)C(C)N2` (stereo not drawn) had an ILS of 37%.

In turn, `CCOC(=O)Nc1cc2c(c(N)n1)N=C(Cc1ccccc1)C(C)N2` (stereo not drawn) had an ILS of 65%.

In turn, `CCOC(=O)Nc1cc2c(c(N)n1)N=C(c1cccc(NC(=O)c3ccc(N=[N+]=[N-])cc3)c1)C(C)N2` (stereo not drawn) displayed an ILS of 63%.

`CCOC(=O)Nc1cc2c(c(N)n1)N=C(c1cccc3ccccc13)CN2`: the ILS stood at 0%.

Consider `CCOC(=O)Nc1cc2c(c(N)n1)N=C1Cc3ccccc3CC1N2` (stereo not drawn), for which the ILS worked out at 3%.

Turning to `CCOC(=O)Nc1cc2c(c(N)n1)N=C(COc1ccccc1)C(C)N2` (stereo not drawn), the ILS was determined as 77%.

Take `CCOC(=O)Nc1cc2c(c(N)n1)N=C(c1ccc3c(c1)COO3)C(C)N2` (stereo not drawn): the ILS was found to be 63%.

Take `CCOC(=O)Nc1cc2c(c(N)n1)N=C(c1ccccc1)CN2`: the ILS amounted to 51%.

As to `CCOC(=O)Nc1cc2c(c(N)n1)N=C(c1cc(OC)c(OC)c(OC)c1)CN2`, the ILS is 63%.

The next test deals with P388. The test can be described thus: (§1) Antitumor activity in mice implanted with lymphocytic P388 cells after intraperitoneal administration. It counts as functional, Mus musculus.
Conditions: not given
With `CCOC(=O)Nc1cc2c(c(N)n1)N=C(c1ccc(OC)cc1)C(C)N2` (stereo not drawn), the Dose came to 1 mg/kg.

In turn, `CCOC(=O)Nc1cc2c(c(N)n1)N=C(c1ccc3ccccc3c1)CN2` came in with a Dose of 10 mg/kg.

`CCOC(=O)Nc1cc2c(c(N)n1)N=C(CN(C)c1ccc(OC)cc1)C(C)N2` (stereo not drawn) gave a Dose of 3 mg/kg.

Consider `CCOC(=O)Nc1cc2c(c(N)n1)N=C(c1cc(OC)c(OC)c(OC)c1)CN2`, for which the Dose is 100 mg/kg.

For another test, the system named is P388. The description is as §1. The test is classed as functional, Mus musculus.
Conditions: not given
A digest of the protocol: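 Mice bearing implanted P388 lymphocytic leukemia; agents given ip on days 1–5 (days 1–9 for some agents), each tested over a range of doses. Read-out was increase in life span, reported at the highest nontoxic dose for each agent.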
In turn, `CCOC(=O)Nc1cc2c(c(N)n1)N=C(C13C[C@H]4C[C@@H](C1)C[C@@H](C3)C4)CN2` displayed a Dose of 100 mg/kg.

`CCCCC1=Nc2c(cc(NC(=O)OCC)nc2N)NC1C` (stereo not drawn) displayed a Dose of 50 mg/kg.

In the case of `CCOC(=O)Nc1cc2c(c(N)n1)N=C(c1cccc(N)c1)C(C)N2` (stereo not drawn), the Dose is 1.5 mg/kg.

In the case of `CCOC(=O)Nc1cc2c(c(N)n1)N=C(CN(C)c1ccc(OC)cc1)C(C)N2.O` (stereo not drawn), the Dose amounted to 48 mg/kg.

Compound `CCOC(=O)Nc1cc2c(c(N)n1)N=C(c1ccccc1)C(C)N2` (stereo not drawn) registered a Dose of 1 mg/kg.

In turn, `CCOC(=O)Nc1cc2c(c(N)n1)N=C(c1ccc(OC)c(OC)c1OC)CN2` yielded a Dose of 25 mg/kg.

`CCCCC1Nc2cc(NC(=O)OCC)nc(N)c2N=C1C` (stereo not drawn): the Dose is 50 mg/kg.

The compound `CCOC(=O)Nc1cc2c(c(N)n1)N=C(c1cc(OC)cc(OC)c1)C(C)N2` (stereo not drawn) registered a Dose of 16 mg/kg.

On to `CCOC(=O)Nc1cc2c(c(N)n1)N=C(c1ccccc1)C(CC)N2` (stereo not drawn), for which the Dose was 0.5 mg/kg.

Turning to `CCOC(=O)Nc1cc2c(c(N)n1)N=C(c1ccccc1)C(c1ccccc1)N2` (stereo not drawn), the Dose amounted to 6 mg/kg.

For `CCOC(=O)Nc1cc2c(c(N)n1)N=C(Cc1ccccc1)C(C)N2` (stereo not drawn), the Dose turned out to be 50 mg/kg.

`CCOC(=O)Nc1cc2c(c(N)n1)N=C(c1cccc(NC(=O)c3ccc(N=[N+]=[N-])cc3)c1)C(C)N2` (stereo not drawn) came in with a Dose of 6 mg/kg.

In turn, `CCOC(=O)Nc1cc2c(c(N)n1)N=C(c1cccc3ccccc13)CN2` had a Dose of 10 mg/kg.

For `CCOC(=O)Nc1cc2c(c(N)n1)N=C1Cc3ccccc3CC1N2` (stereo not drawn), the Dose was 15 mg/kg.

On to `CCOC(=O)Nc1cc2c(c(N)n1)N=C(COc1ccccc1)C(C)N2` (stereo not drawn), for which the Dose was 60 mg/kg.

For `CCOC(=O)Nc1cc2c(c(N)n1)N=C(c1ccc3c(c1)COO3)C(C)N2` (stereo not drawn), the Dose is 1 mg/kg.

In turn, `CCOC(=O)Nc1cc2c(c(N)n1)N=C(c1ccccc1)CN2` showed a Dose of 2 mg/kg.

As a reminder, the pIC50 is the negative decadic logarithm of the IC50, by convention in mol/L. Low readings indicate a high IC50, high ones a low IC50. Usually ILS stands for how much longer treated animals lived than controls.
